Data taken from ChEMBL document CHEMBL3585289, “Potent and Selective Amidopyrazole Inhibitors of IRAK4 That Are Efficacious in a Rodent Model of Inflammation” (ACS Med Chem Lett, 2015).
Converted amounts (≈) assume the structure as drawn. The source made the active and inactive calls. The rule behind the calls is not given here.

Columns and labels:
[1] = tested on: Mus musculus; assay: Antiinflammatory activity in CIA-MAB-50-induced BALB/c mouse arthritis model assessed as decrease in LPS-induced paw size at 2 mg/kg, po qd administered on day 3 to 10 post LPS challenge measured on day 10 relative to vehicle-treated control; assay type: functional, organism-based
Outline: (§1)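 BALB/c female mice given arthritogenic monoclonal antibody CIA-MAB-50 (2.5 mg) on day 0, then LPS booster (25 μg i.p.) on day 3. Oral gavage once daily on days 3–10; vehicle group received methylcellulose. Paw size measured on days 0, 3, 6, 8 and 10. Study ended on day 10, and day-10 paw size was compared with vehicle.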

[2] = Kinetic aqueous solubility of the compound in phosphate buffered saline at pH 7 at 25 degC after 24 hrs by HPLC/DAD method; assay type: physicochemical; conditions: read-out: Kinetic_solubility
[3] = target: T1, Interleukin-1 receptor-associated kinase 4 (Homo sapiens, UniProt Q9NWZ3); assay: biochemical
T1 sequence (Q9NWZ3 whole entry): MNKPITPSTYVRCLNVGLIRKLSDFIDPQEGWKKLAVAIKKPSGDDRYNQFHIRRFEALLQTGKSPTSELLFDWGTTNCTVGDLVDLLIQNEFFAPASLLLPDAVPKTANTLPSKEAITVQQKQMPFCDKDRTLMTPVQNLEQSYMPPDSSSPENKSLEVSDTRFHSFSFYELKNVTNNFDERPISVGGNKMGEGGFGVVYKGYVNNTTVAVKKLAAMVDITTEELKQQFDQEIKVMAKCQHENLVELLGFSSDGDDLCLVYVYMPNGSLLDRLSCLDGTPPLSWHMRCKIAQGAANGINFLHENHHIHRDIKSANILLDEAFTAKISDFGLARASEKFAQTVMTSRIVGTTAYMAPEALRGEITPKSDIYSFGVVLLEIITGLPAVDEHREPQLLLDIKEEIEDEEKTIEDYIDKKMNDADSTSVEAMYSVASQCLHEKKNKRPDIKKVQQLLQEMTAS

[4] = AUC (0 to 8 hrs) in Sprague-Dawley rat at 10 mg/kg, po administered as cassette dosing; assay type: ADME, organism-based; design: dose 10 mg/kg, time < 8 hr, route oral; conditions: in vivo
[5] = tested on: Rattus norvegicus; assay: Antiinflammatory activity in Lewis rat peritonitis model assessed as reduction of TLR2 agonist PAM2CSK4-induced IFN-gamma production in plasma at 100 mg/kg, po administered 1 hr prior to PAM2CSK4 challenge measured after 3 hrs relative to vehicle-treated control; assay type: functional; design: scale not given: the % may be the effect or the level left
Outline: (§2)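 Female Lewis rats (n = 9) dosed by oral gavage at 100 mg/kg. One hour later, TLR2 agonist PAM2CSK4 injected intraperitoneally. Plasma collected 3 h after injection for cytokine levels and drug exposure. Cytokines expressed relative to a vehicle-only group.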

[6] = tested on: Mus musculus; assay: Antiinflammatory activity in CIA-MAB-50-induced BALB/c mouse arthritis model assessed as decrease in LPS-induced paw size at 100 mg/kg, po qd administered on day 3 to 10 post LPS challenge measured on day 10 relative to vehicle-treated control; assay type: functional, organism-based; outline: as §1
[7] = target: T1, Interleukin-1 receptor-associated kinase 4; assay: Inhibition of IRAK4 in human THP1-XBlue cells assessed as suppression of TLR4 agonist LPS-induced activation of NF-kappaB preincubated for 1 hr followed by LPS challenge measured after 5 hrs by secreted embryonic alkaline phosphatase reporter gene assay; assay type: cell-based, THP-1
[8] = Oral bioavailability in Sprague-Dawley rat at 10 mg/kg administered as cassette dosing; assay type: ADME, organism-based; conditions: in vivo
[9] = tested on: Rattus norvegicus; assay: Antiinflammatory activity in Lewis rat peritonitis model assessed as reduction of TLR2 agonist PAM2CSK4-induced TNF-alpha production in plasma at 100 mg/kg, po administered 1 hr prior to PAM2CSK4 challenge measured after 3 hrs relative to vehicle-treated control; assay type: functional; design: scale not given: the % may be the effect or the level left; outline: as §2
[10] = target: T2, Interleukin-1 receptor-associated kinase 4 (Homo sapiens) (UniProt Q9NWZ3); conditions: 1 uM
T2 sequence (whole entry): T1 sequence (Q9NWZ3 whole entry)

[11] = tested on: Rattus norvegicus; assay: Antiinflammatory activity in Lewis rat peritonitis model assessed as reduction of TLR2 agonist PAM2CSK4-induced IL-8 production in plasma at 100 mg/kg, po administered 1 hr prior to PAM2CSK4 challenge measured after 3 hrs relative to vehicle-treated control; assay type: functional; design: scale not given: the % may be the effect or the level left; outline: as §2
[12] = tested on: Rattus norvegicus; assay: Antiinflammatory activity in Lewis rat peritonitis model assessed as reduction of TLR2 agonist PAM2CSK4-induced IL-6 production in plasma at 100 mg/kg, po administered 1 hr prior to PAM2CSK4 challenge measured after 3 hrs relative to vehicle-treated control; assay type: functional; design: scale not given: the % may be the effect or the level left; outline: as §2
[13] = tested on: Pgp; assay: Activity at rat Pgp assessed as apparent permeability by cell-based assay; assay type: ADME; conditions: not told
[14] = AUC (0 to 24 hrs) in mouse at 5 mg/kg, po; assay type: ADME, organism-based; design: dose 5 mg/kg, time < 24 hr, route oral; conditions: in vivo
[15] = AUC (0 to 8 hrs) in Sprague-Dawley rat at 2 mg/kg, iv; assay type: ADME, organism-based; design: dose 2 mg/kg, time < 8 hr, route intravenous; conditions: in vivo
[16] = Fraction unbound in rat plasma at 10 uM after 6 hrs by dialysis method; assay type: ADME, cell-free
[17] = tested on: Rattus norvegicus; assay: Antiinflammatory activity in Lewis rat peritonitis model assessed as reduction of TLR2 agonist PAM2CSK4-induced IL-1beta production in plasma at 100 mg/kg, po administered 1 hr prior to PAM2CSK4 challenge measured after 3 hrs relative to vehicle-treated control; assay type: functional; design: scale not given: the % may be the effect or the level left; outline: as §2
[18] = AUC (0 to 6 hrs) in Sprague-Dawley rat at 10 mg/kg, po administered as cassette dosing; assay type: ADME, organism-based; design: time < 6 hr, dose 10 mg/kg, route oral; conditions: in vivo
[19] = target: Misshapen-like kinase 1 (Homo sapiens) (UniProt Q8N4C8); assay: Inhibition of recombinant human MINK1 at 10 uM relative to control
[20] = target: T2, Interleukin-1 receptor-associated kinase 4 (Homo sapiens); assay: Inhibition of recombinant human IRAK4 at 10 uM relative to control
[21] = Drug metabolism in rat hepatocytes assessed as monooxidized metabolite formation; assay type: ADME, cell-based, Hepatocyte
[22] = target: BDNF/NT-3 growth factors receptor (Homo sapiens) (UniProt Q16620); assay: Inhibition of recombinant human TRKB at 10 uM relative to control
[23] = Plasma concentration in PAM2CSK4 challenged Lewis rat peritonitis model at 100 mg/kg, po administered 1 hr prior to PAM2CSK4 challenge measured after 3 hrs; assay type: ADME, organism-based; outline: as §2
[24] = tested on: Pgp; assay: Apparent permeability across pig LLC-PK1 cells expressing human or mouse Pgp; assay type: ADME, cell-based, Sus scrofa

BDNF/NT-3 growth factors receptor (Homo sapiens), sequence (Q16620 32-822 limits assumed): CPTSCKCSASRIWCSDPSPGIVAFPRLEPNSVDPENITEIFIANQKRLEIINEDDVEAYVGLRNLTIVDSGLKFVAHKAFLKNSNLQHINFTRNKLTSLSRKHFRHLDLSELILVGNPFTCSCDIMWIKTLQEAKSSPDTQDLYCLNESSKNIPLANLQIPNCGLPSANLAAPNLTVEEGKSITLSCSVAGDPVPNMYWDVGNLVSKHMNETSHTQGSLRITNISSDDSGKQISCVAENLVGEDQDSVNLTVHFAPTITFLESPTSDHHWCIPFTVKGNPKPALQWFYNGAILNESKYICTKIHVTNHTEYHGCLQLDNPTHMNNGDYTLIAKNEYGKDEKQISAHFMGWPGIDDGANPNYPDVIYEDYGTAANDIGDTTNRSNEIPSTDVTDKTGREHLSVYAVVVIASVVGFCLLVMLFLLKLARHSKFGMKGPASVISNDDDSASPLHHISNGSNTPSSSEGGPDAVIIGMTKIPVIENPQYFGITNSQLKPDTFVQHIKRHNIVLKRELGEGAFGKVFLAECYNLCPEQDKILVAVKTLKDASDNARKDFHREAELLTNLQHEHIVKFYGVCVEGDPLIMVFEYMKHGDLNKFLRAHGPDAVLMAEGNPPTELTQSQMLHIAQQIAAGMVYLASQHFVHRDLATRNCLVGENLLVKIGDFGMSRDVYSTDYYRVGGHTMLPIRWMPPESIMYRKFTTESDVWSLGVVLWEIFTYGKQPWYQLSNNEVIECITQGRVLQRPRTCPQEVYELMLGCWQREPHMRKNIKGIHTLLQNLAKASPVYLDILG
Misshapen-like kinase 1 (Homo sapiens), sequence (Q8N4C8 whole entry, looked up): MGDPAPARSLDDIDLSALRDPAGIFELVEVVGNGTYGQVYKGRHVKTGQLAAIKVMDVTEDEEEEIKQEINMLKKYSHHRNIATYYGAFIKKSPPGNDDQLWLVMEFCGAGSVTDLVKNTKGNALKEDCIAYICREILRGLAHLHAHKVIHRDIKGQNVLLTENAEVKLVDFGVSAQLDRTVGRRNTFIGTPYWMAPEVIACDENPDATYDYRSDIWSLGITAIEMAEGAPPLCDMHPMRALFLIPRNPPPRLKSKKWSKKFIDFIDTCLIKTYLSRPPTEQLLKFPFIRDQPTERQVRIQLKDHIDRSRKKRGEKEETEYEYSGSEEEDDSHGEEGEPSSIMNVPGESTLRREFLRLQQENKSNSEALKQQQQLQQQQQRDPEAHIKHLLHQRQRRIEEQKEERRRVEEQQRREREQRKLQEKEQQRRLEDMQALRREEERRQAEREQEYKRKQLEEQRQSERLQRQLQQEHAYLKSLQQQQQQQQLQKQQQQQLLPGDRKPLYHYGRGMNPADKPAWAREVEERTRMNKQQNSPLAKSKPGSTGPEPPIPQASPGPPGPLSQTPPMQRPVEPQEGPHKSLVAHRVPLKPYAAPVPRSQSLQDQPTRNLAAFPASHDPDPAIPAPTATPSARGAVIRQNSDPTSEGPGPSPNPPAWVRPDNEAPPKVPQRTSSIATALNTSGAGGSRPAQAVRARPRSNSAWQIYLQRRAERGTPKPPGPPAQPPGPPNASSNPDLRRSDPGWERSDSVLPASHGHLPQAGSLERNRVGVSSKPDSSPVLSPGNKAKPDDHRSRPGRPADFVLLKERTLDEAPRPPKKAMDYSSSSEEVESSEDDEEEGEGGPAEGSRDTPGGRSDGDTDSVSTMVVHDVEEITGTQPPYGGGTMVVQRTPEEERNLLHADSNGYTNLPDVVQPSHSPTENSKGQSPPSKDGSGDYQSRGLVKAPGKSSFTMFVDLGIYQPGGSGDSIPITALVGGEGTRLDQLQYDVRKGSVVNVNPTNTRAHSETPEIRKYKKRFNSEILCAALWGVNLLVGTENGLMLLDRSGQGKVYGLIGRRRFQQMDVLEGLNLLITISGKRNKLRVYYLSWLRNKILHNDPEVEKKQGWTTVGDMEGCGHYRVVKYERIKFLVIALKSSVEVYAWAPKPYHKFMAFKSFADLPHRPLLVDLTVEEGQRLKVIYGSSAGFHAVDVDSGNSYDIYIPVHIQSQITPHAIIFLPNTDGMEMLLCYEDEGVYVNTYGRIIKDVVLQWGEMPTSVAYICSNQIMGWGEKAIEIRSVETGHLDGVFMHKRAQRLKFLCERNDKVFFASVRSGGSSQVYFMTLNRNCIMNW

C[C@@H]1C[C@H]2[C@@H]3CCC4=CC(=O)C=C[C@]4(C)[C@@]3(F)[C@@H](O)C[C@]2(C)[C@@]1(O)C(=O)CO
Activity [1]: Active

Cc1ccc(-n2nc(-c3ccncc3)cc2NC(=O)c2cnn3cccnc23)cc1
solubility kinetic at 24 h [2]: < 2 µM | IC50 [3]: 61 nM

CS(=O)(=O)N1CCC(c2cc(NC(=O)c3cnn4cccnc34)n(-c3ccc(C4CC4)cn3)n2)CC1
IC50 [3]: 20 nM | AUC(0-t) at 8 h [4]: 1.9 µM·h

COc1ccc(-c2cc(NC(=O)c3cnn4cccnc34)n(-c3ccc(C)cc3)n2)cn1
solubility kinetic at 24 h [2]: 3 µM (≈ 1.28 µg/mL) | IC50 [3]: 310 nM

Cc1ccc(-n2nc(-c3ccccc3)cc2NC(=O)c2cnn3cccnc23)cc1
solubility kinetic at 24 h [2]: < 3 µM | IC50 [3]: 690 nM

Cc1ccc(-n2nc(N3CCN(C)CC3)cc2NC(=O)c2cnn3cccnc23)nc1
Activity [5]: 30% | Activity [6]: Active | IC50 [7]: 83 nM | IC50 [3]: 5 nM | bioavailability [8]: 28% | Activity [9]: 32% | AUC(0-t) at 8 h [4]: 1.7 µM·h | inhibition [10]: > 80% | Activity [11]: 34% | Activity [12]: 85% | Papp [13]: 32 ×10⁻⁶ cm/s | AUC(0-t) at 24 h [14]: 2.3 µM·h | AUC(0-t) at 8 h [15]: 1.29 µM·h | fraction unbound at 6 h, 10 µM [16]: 0.21 | Activity [17]: 28%

Cc1ccc(-n2nc(C3CCN(S(C)(=O)=O)CC3)cc2NC(=O)c2cnn3cccnc23)c(F)c1
IC50 [3]: 40 nM | AUC(0-t) at 6 h [18]: 11.8 µM·h

CS(=O)(=O)N1CCC(c2cc(NC(=O)c3cnn4cccnc34)n(-c3ccccc3)n2)CC1
IC50 [3]: 280 nM

Cc1ccc(-n2nc(C3CCOCC3)cc2NC(=O)c2cnn3cccnc23)cc1
solubility kinetic at 24 h [2]: 24 µM (≈ 9.66 µg/mL) | IC50 [3]: 410 nM | AUC(0-t) at 6 h [18]: 0.45 µM·h

COc1ccc(-c2cc(NC(=O)c3cnn4cccnc34)n(-c3ccc(C)cc3)n2)cc1
inhibition [19]: > 80% | solubility kinetic at 24 h [2]: < 2 µM | IC50 [3]: 170 nM | inhibition [20]: > 80%

COc1ccc(-c2cc(NC(=O)c3cnn4cccnc34)n(-c3ccc(C)cc3)n2)cc1OC
solubility kinetic at 24 h [2]: < 2 µM | IC50 [3]: 44 nM | Drug metabolism [21]: metabolite_detected

Cc1ccc(-n2nc(C3CCN(C(C)C)CC3)cc2NC(=O)c2cnn3cccnc23)cc1
solubility kinetic at 24 h [2]: 170 µM (≈ 75.4 µg/mL) | IC50 [3]: 47 nM | AUC(0-t) at 6 h [18]: 0.28 µM·h

CS(=O)(=O)N1CCC(c2cc(NC(=O)c3cnn4cccnc34)n(-c3ccc(C4CC4)cc3F)n2)CC1
IC50 [3]: 85 nM

Cc1ccc(-n2nc(C3CCN(S(C)(=O)=O)CC3)cc2NC(=O)c2cnn3cccnc23)nc1
IC50 [3]: 27 nM | AUC(0-t) at 8 h [4]: 0.045 µM·h | inhibition [20]: > 80%

Cc1ccc(-n2nc(N3CCN(S(C)(=O)=O)CC3)cc2NC(=O)c2cnn3cccnc23)nc1
IC50 [3]: 2 nM | AUC(0-t) at 8 h [4]: 8.9 µM·h

CC(C)N1CCC(c2cc(NC(=O)c3cnn4cccnc34)n(-c3ccc(C4CC4)cc3F)n2)CC1
IC50 [3]: 13 nM | AUC(0-t) at 8 h [4]: 1.11 µM·h

Cc1cnc(-n2nc(C3CCN(S(C)(=O)=O)CC3)cc2NC(=O)c2cnn3cccnc23)nc1
IC50 [3]: 180 nM

Cc1ccc(-n2nc(C3CCN(C(C)C)CC3)cc2NC(=O)c2cnn3cccnc23)nc1
IC50 [3]: 7 nM

Cc1cccc(-n2nc(C3CCN(S(C)(=O)=O)CC3)cc2NC(=O)c2cnn3cccnc23)c1
IC50 [3]: 2100 nM

Cc1ccc(-n2nc(-c3cccnc3)cc2NC(=O)c2cnn3cccnc23)cc1
solubility kinetic at 24 h [2]: < 2 µM | IC50 [3]: 99 nM | AUC(0-t) at 6 h [18]: 0.44 µM·h

Cc1ccc(-n2nc(C3CCN(C(N)=O)CC3)cc2NC(=O)c2cnn3cccnc23)cc1
IC50 [3]: 220 nM

Cc1ccc(-n2nc(C3CCN(C)CC3)cc2NC(=O)c2cnn3cccnc23)cc1
solubility kinetic at 24 h [2]: 165 µM (≈ 68.6 µg/mL) | IC50 [3]: 150 nM

Cc1ccc(-n2nc(C3CC3)cc2NC(=O)c2cnn3cccnc23)cc1
solubility kinetic at 24 h [2]: 99 µM (≈ 35.5 µg/mL) | IC50 [3]: 370 nM | AUC(0-t) at 6 h [18]: 2.37 µM·h

COc1cc(-c2cc(NC(=O)c3cnn4cccnc34)n(-c3ccc(C)cc3)n2)ccn1
solubility kinetic at 24 h [2]: < 2 µM | IC50 [3]: 390 nM | AUC(0-t) at 6 h [18]: 1.39 µM·h

CS(=O)(=O)N1CCC(c2cc(NC(=O)c3cnn4cccnc34)n(-c3ccc(C4CC4)cc3)n2)CC1
IC50 [3]: 59 nM | AUC(0-t) at 6 h [18]: 5.26 µM·h

Cc1ccc(-n2nc(C3CCN(S(C)(=O)=O)CC3)cc2NC(=O)c2cnn3cccnc23)cc1
Activity [5]: inactive | IC50 [7]: 2400 nM | solubility kinetic at 24 h [2]: < 2 µM | IC50 [3]: 67 nM | Activity [9]: 21% | inhibition [22]: > 80% | AUC(0-t) at 6 h [18]: 19.3 µM·h | Activity [12]: inactive | concentration at 3 h [23]: 2660 nM | inhibition [20]: > 80% | Activity [17]: 28% | Papp [24]: 31 ×10⁻⁶ cm/s

Cc1ccc(-n2nc(C3CCNCC3)cc2NC(=O)c2cnn3cccnc23)cc1
solubility kinetic at 24 h [2]: 172 µM (≈ 69.1 µg/mL) | IC50 [3]: 80 nM

COc1ccc(-n2nc(C3CCN(S(C)(=O)=O)CC3)cc2NC(=O)c2cnn3cccnc23)cc1
IC50 [3]: 71 nM | AUC(0-t) at 6 h [18]: 0.43 µM·h

CC(=O)N1CCC(c2cc(NC(=O)c3cnn4cccnc34)n(-c3ccc(C)cc3)n2)CC1
solubility kinetic at 24 h [2]: 163 µM (≈ 72.3 µg/mL) | IC50 [3]: 180 nM | AUC(0-t) at 6 h [18]: 0.71 µM·h

Cc1ccc(-n2nc(C3CCCCC3)cc2NC(=O)c2cnn3cccnc23)cc1
solubility kinetic at 24 h [2]: < 2 µM | IC50 [3]: 2400 nM
